Results from ChEMBL document CHEMBL1123734, “Resolution, absolute stereochemistry, and enantioselective activity of nomifensine and hexahydro-1H-indeno[1,2-b]pyridines” (J Med Chem, 1987).
Several values for one entry are separate records, joined by “and”; a condition that tells them apart may be missing. Equal values may be shown once.

Tests used:
Mus musculus [1] = test: Antidepressant potential was assessed by the potentiation of yohimbine-induced toxicity in mice by intraperitoneal administration; assay type: functional
Summary of the method: (§1)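 Male NMRI mice (SPF-71, KF), 20-30 g, were randomized into groups of 10. Compounds were dissolved in 1% methylcellulose, dosed at 10 mL/kg, and given ip 30 min before yohimbine hydrochloride (20 mg/kg sc). Deaths were counted after 18 h. ED50 was the dose at which 50% of animals died.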

Rattus norvegicus [2] = organism: Rattus norvegicus; test: In vitro inhibition of [3H]dopamine uptake into rat corpus striatum; assay type: functional, organism-based
Mus musculus [3] = test: Antidepressant potential was assessed by the potentiation of yohimbine-induced toxicity in mice by intraperitoneal administration; Inactive; assay type: functional; details: ip; summary of the method: as §1
Mus musculus [4] = test: Antidepressant potential was assessed by the prevention of tetrabenazine-induced ptosis in mice by intraperitoneal administration; Inactive; assay type: functional; details: ip
Mus musculus [5] = test: (§2) Lethal dose (toxicity) was determined by intraperitoneal administration in mice; assay type: organism-based; details: in vivo, ip
Summary of the method: (§3)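 Male NMRI mice (SPF-71, KF), 20-30 g, randomly assigned to groups of 10. Compounds were dissolved in 1% methylcellulose and given intraperitoneally at 10 mL/kg body weight.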

Mus musculus [6] = test: Antidepressant potential was assessed by the prevention of tetrabenazine-induced ptosis in mice by intraperitoneal administration; assay type: functional
Summary of the method: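 Male NMRI mice (SPF-71, KF), 20-30 g, randomly assigned to groups of 10. Compounds dissolved in 1% methylcellulose and given ip at 10 mL/kg body weight. Ptosis procedure follows an earlier cited method.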

Rattus norvegicus [7] = organism: Rattus norvegicus; test: In vitro inhibition of [14C]norepinephrine uptake into rat hypothalamus; assay type: functional, organism-based
Mus musculus [8] = test: Antidepressant potential was assessed by the potentiation of yohimbine-induced toxicity in mice by intraperitoneal administration.; assay type: functional; summary of the method: as §1
Rattus norvegicus [9] = organism: Rattus norvegicus; test: In vitro inhibition of [3H]5-HT uptake into rat whole brain; assay type: functional, organism-based
[10] = as §2; assay type: organism-based; details: mouse, in vivo, ip; summary of the method: as §3
[11] = (§4) Lethal dose (toxicity) was determined by intraperitoneal administration in mice.; assay type: organism-based; details: mouse, in vivo, ip; summary of the method: as §3
Mus musculus [12] = test: Antidepressant potential was assessed by the prevention of tetrabenazine-induced ptosis in mice by intraperitoneal administration.; assay type: functional
Mus musculus [13] = test: as §4; assay type: organism-based; details: in vivo, ip; summary of the method: as §3
[14] = Mus musculus, ip, read-out: ED50

SMILES: CN1CCC[C@@H]2[C@@H](c3ccccc3)c3ccccc3[C@@H]21
- ED50 (Mus musculus [1]): 0.86 mg/kg
- IC50 (Rattus norvegicus [2]): 0.3 µM
- ED50 (Mus musculus [3]): 5 mg/kg
- ED50 (Mus musculus [4]): 10 mg/kg
- LD50 (Mus musculus [5]): 72 mg/kg and 91 mg/kg
- ED50 (Mus musculus [6]): 0.37 mg/kg
- IC50 (Rattus norvegicus [7]): 0.5 µM and 0.06 µM

SMILES: Nc1ccc([C@H]2c3ccccc3[C@@H]3NCCC[C@H]23)cc1
- ED50 (Mus musculus [8]): 0.07 mg/kg and 0.15 mg/kg
- IC50 (Rattus norvegicus [2]): 0.02 µM and 0.05 µM
- IC50 (Rattus norvegicus [9]; Rattus norvegicus, 1 h): > 10 µM
- LD50 [10]: 78 mg/kg
- IC50 (Rattus norvegicus [7]): 0.005 µM and 0.015 µM
- LD50 [11]: 43 mg/kg

SMILES: CCCN1CCC[C@@H]2[C@@H](c3ccccc3)c3ccccc3[C@@H]21
- ED50 (Mus musculus [1]): 1.2 mg/kg
- IC50 (Rattus norvegicus [2]): 0.04 µM and 0.2 µM
- ED50 (Mus musculus [3]): 5 mg/kg
- IC50 (Rattus norvegicus [9]): > 10 µM
- ED50 (Mus musculus [4]): 5 mg/kg
- LD50 [10]: 39 mg/kg
- LD50 (Mus musculus [5]): 35 mg/kg
- ED50 (Mus musculus [6]; [14]): 0.4 mg/kg
- IC50 (Rattus norvegicus [7]): 0.036 µM and 0.2 µM

SMILES: CN1CCC[C@@H]2[C@@H](c3ccccc3)c3ccccc3[C@@H]21 (racemic)
- ED50 (Mus musculus [1]; [14]): 1.3 mg/kg
- IC50 (Rattus norvegicus [2]): 0.1 µM
- IC50 (Rattus norvegicus [9]): 10 µM
- LD50 [10]: 46.7 mg/kg
- ED50 (Mus musculus [6]; [14]): 0.4 mg/kg
- IC50 (Rattus norvegicus [7]): 0.12 µM

SMILES: Nc1ccc([C@H]2c3ccccc3[C@@H]3NCCC[C@H]23)cc1 (racemic)
- ED50 (Mus musculus [12]): 0.044 mg/kg
- ED50 (Mus musculus [8]): 0.06 mg/kg
- IC50 (Rattus norvegicus [2]): 0.044 µM
- IC50 (Rattus norvegicus [7]): 0.018 µM
- LD50 (Mus musculus [13]): 37 mg/kg

SMILES: CCCN1CCC[C@@H]2[C@@H](c3ccccc3)c3ccccc3[C@@H]21 (racemic)
- ED50 (Mus musculus [1]): 3.5 mg/kg
- IC50 (Rattus norvegicus [2]): 0.11 µM
- IC50 (Rattus norvegicus [9]): > 10 µM
- LD50 (Mus musculus [5]): 57 mg/kg
- ED50 (Mus musculus [6]): 0.8 mg/kg
- IC50 (Rattus norvegicus [7]): 0.41 µM

SMILES: CN1Cc2c(N)cccc2C(c2ccccc2)C1 (racemic) [NOMIFENSINE]
- ED50 (Mus musculus [8]): 1.1 mg/kg
- LD50 (Mus musculus [13]): 141 mg/kg

SMILES: CN1Cc2c(N)cccc2C(c2ccccc2)C1 (stereo in doubt; (+)) [NOMIFENSINE]
- ED50 (Mus musculus [8]): 0.55 mg/kg
- LD50 (Mus musculus [13]): 49.5 mg/kg

SMILES: CN1Cc2c(N)cccc2C(c2ccccc2)C1 (stereo in doubt; (-)) [NOMIFENSINE]
- ED50 (Mus musculus [8]): 20.2 mg/kg
- LD50 (Mus musculus [13]): 170 mg/kg
